# In the library only some 1% were active in any assay of this set; here they are far more common.
# Hsp70 activator – Hsp70 transcriptional activation, primary screen; HeLa Hsp70 promoter luciferase reporter, luminescence; scaled: vehicle 0, proteasome-inhibitor control 100%; activation, % at 10 µM; hit rate 0.04% among 200,000; AID 1203;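 active = activation above the mean across all tested compounds plus 3 SD, cutoff set per campaign, cut at about 5.5% in these data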;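 also: 100% = MG132 at 30 µM as the positive control and 0% = DMSO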
# TLR9-MyD88 inh – inhibitors of human TLR9-MyD88 binding; CHO BLA complementation TLR9-MyD88, CCF4 FRET ratio; inhibition, % at 4.98 µM; hit rate 0.21% among 340,000; AID 504734;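 active = inhibition above the mean over all tested compounds plus 3 SD, cut at about 21% in these data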;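 also: 0% = DMSO only wells and 100% = clavulanate BLA inhibitor control wells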
# TLR4-MyD88 BLA – blocks binding of human TLR4 to MyD88; O00206+Q99836; HeLa CL3-4 TLR4/MyD88 BLA complementation, FRET ratio; inhibition, % at 8.4 µM; hit rate 0.18% among 200,000; in the data active = inhibition above about 25%;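 also: 0% = vehicle and 100% = reference inhibitor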
# Target sequence (O00206 whole entry, looked up): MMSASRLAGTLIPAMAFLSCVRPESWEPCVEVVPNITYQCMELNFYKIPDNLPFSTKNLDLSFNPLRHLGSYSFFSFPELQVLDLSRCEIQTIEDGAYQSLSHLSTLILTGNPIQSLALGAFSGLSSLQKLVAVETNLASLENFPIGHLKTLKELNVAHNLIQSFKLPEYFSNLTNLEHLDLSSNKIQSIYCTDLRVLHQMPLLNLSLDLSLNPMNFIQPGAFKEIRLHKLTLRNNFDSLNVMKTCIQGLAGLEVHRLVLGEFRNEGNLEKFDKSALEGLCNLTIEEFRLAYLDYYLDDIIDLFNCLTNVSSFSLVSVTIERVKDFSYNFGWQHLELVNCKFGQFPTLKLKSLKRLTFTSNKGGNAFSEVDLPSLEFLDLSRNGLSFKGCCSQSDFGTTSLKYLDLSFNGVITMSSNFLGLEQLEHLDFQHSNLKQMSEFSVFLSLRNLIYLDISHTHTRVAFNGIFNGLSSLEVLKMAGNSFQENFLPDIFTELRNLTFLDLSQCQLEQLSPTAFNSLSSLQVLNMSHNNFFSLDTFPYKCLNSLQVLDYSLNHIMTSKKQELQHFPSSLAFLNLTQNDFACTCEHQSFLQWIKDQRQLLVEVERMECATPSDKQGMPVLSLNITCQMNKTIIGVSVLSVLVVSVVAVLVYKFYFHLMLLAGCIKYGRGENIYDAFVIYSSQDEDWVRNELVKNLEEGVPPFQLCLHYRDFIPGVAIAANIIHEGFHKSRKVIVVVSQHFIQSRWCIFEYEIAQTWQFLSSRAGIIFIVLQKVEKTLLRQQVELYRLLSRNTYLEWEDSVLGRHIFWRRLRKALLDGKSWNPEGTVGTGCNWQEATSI
# Target sequence (Q99836 whole entry, looked up): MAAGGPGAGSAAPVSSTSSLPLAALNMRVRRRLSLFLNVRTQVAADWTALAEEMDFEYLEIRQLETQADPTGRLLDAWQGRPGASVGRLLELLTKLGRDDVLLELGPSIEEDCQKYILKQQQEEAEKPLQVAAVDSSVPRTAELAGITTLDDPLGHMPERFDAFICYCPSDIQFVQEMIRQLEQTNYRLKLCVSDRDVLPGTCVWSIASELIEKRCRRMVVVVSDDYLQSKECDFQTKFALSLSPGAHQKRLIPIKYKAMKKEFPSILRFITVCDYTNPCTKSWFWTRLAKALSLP
# bCat nuc transl – alters nuclear translocation of beta-catenin in HeLa cells; immunofluorescence imaging; nuclear translocation activity, % at 5 µM; hit rate 0.3% among 190,000; AID 1665;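 active = nuclear translocation activity above 50% at 5 µM, with a well cell count of 50 or more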;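 also: per-cell ratio of nuclear to cytoplasmic median beta-catenin stain intensity; plate controls were DMSO negative control for no effect and GSK-3 inhibitor IX positive control for full effect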
#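 Test system: human HeLa cells, native beta-catenin. Compound dosing: 5 µM primary single dose, 0.1% DMSO, 0.02–20 µM confirmation series. Incubation: compound exposure 24 h at 37°C. Detection: beta-catenin immunostaining with DAPI counterstain, 20x imaging, 6 fields/well. Read-out basis: Nuclear/cytoplasmic beta-catenin signal ratio, % activation.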
# MT stabilize HCS – stabilizes microtubules in HeLa cells; HeLa tubulin immunostaining HCS, 24 h; share of cells brighter than vehicle mean+2SD; % tubulin-high responders, % at 10 µM; hit rate 0.83% among 200,000;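 active = plate Z-score above 3 for both tubulin-high and condensed-nucleus cell shares, with cell loss under 80%, at 10 µM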;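 also: anti alpha tubulin signal scored within the nucleus-defined area of each cell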
# NOD2 RIPK2 PPI – NOD2-RIPK2 protein interaction inhibition; O43353; CHO BLA complementation NOD2-RIPK2, CCF4 ratio; inhibition, % at 4.98 µM; hit rate 0.38% among 360,000; in the data active = inhibition above about 21%;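 also: 0% = vehicle only and 100% = reference blocker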
# * marks the source's active call; other numbers are inactive results; . = no result given.
SMILES,Hsp70 activator,TLR9-MyD88 inh,TLR4-MyD88 BLA,bCat nuc transl,MT stabilize HCS,NOD2 RIPK2 PPI
CSc1ccc(/C=N/NC(=O)c2ccc(C)c(C)c2)cc1,0,-2,0,1,24*,-8
O=C1C(Cl)=C(Nc2ccccc2)C(=O)c2ccccc21,0,-3,-3,-3,4,5
N#C/C(=C\c1ccc(N2CCOCC2)o1)c1nc2ccccc2[nH]1,0,9,1,0,3,3
CC1(C(=O)Nc2cccc3cccnc23)CCN1Cc1ccc(-c2ccccc2)o1 (stereo unspecified),.,.,.,.,.,-13
COc1ccc(S(=O)(=O)N2CCC(C(=O)N[C@H](C(=O)N3CCCCCC3)C(C)C)CC2)cc1,.,-6,.,.,.,-8
Cc1cccc(C(=O)Nc2cc(S(=O)(=O)N3CCOCC3)ccc2N2CCCC2)c1,.,-7,.,.,.,-9
CCCCCc1ccc(OCCCC[n+]2ccccc2)c(CCCCC)c1,0,4,9,9,28*,2
COc1ccc(/C=C2\CCCC3C2=NC(=S)NC3c2ccc(OC)cc2)cc1 (stereo unspecified),0,-2,5,56*,9,-1
CCOC(=O)c1[nH]c(C)c(C(=O)Nc2cc(Cl)ccc2C)c1C,0,-1,-5,58*,38*,16
COC(=O)C1CN(C(=O)C(C)Oc2ccccc2Cl)c2ccccc2O1 (stereo unspecified),.,-8,.,.,.,1
COc1ccc2c(c1)CC(C1(O)C(=O)Nc3ccccc31)C2=O (stereo unspecified),0,-2,4,-12,4,-5
CCOc1ccc2[nH]c(=O)c(CN(Cc3ccccc3OC)C(=O)c3ccccc3)cc2c1,0,8,6,-2,24*,-8
Cc1ccc(S(=O)(=O)N2CCCCC2)cc1NC(=O)Cn1cnnn1,.,6,.,2,.,-20
CCOc1ccc(N(CC(=O)N2CCN(c3ccc(F)cc3)CC2)S(=O)(=O)c2c(C)noc2C)cc1,.,-11,.,.,.,11
CCc1ccc(Nc2cc(=O)n(C3CCCCC3)c(=O)[nH]2)cc1,0,-2,-17,.,3,2
CCOC(=O)c1ccc(N2C(=O)c3n[nH]c(C)c3C2c2ccc(OC)c(OC)c2)cc1 (stereo unspecified),0,-5,-8,2,38*,8
Cc1onc(-c2ccccc2)c1C(=O)Nc1cc(C(F)(F)F)ccc1N1CCOCC1,0,6,-2,70*,33*,7
Cc1ccc(C(=O)c2cc([N+](=O)[O-])ccc2N2CCOCC2)cc1,0,-7,2,8,18*,-8
Cc1ccc(NC2=NC3(CCCC3)N=C(N)N2)c(C)c1,1,3,-1,-1,25*,11
CCN(c1ccc(NC(=O)c2ccc(Cl)nc2)cc1)C(C)C,-1,-3,-3,27,23*,-7
CCOC(=O)[C@H]1[C@H]2COc3ccc(OC)cc3[C@@H]2N2C(=O)CN(Cc3ccccc3)C(=O)[C@@]12C,.,-3,.,.,.,1
CCOC(=O)[C@]12CCC=C1N(Cc1ccccc1)C(=O)[C@H](CC(=O)NCC13CC4CC(CC(C4)C1)C3)C2,.,.,.,.,.,4
O=C(/C(=C/c1ccc(Cl)cc1)c1nc2ccccc2[nH]1)c1ccccc1,5,4,5,0,47*,-10
CN(C)CCCNC(=O)OC1CC2CC1[C@H]1CCCCN1C2=O (stereo partly specified),.,.,.,.,.,-3
COC(=O)COc1cccc2c(=O)n(CC(=O)N3CCCCC3)ccc12,.,-3,.,0,.,-4
SMILES,Hsp70 activator,TLR9-MyD88 inh,TLR4-MyD88 BLA,bCat nuc transl,MT stabilize HCS,NOD2 RIPK2 PPI
COc1cc(NS(=O)(=O)c2ccc(OC)c(C)c2C)c(OC)cc1Cl,0,-1,-18,81*,39*,-1
COc1ccc(CNS(=O)(=O)CCNC(=O)c2ccc(OC)cc2)cc1,.,5,.,.,.,-1
Cc1ccc(OCCNC(=O)C(=O)NCc2ccco2)cc1,0,1,3,38,17*,-8
CN1C(=O)CSc2ccc(NC(=O)NCc3ccccc3)cc21,0,6,-5,-1,3,-1
COc1ccc(OC)c(Nc2ncnc3c2cnn3-c2cccc(C)c2)c1,0,-3,-2,1,35*,7
CCCCCc1ccc(OCCCC[n+]2cccc(C)c2)c(CCCCC)c1,0,6,-9,4,56*,-6
CCOCc1nc2nc(Cl)c(Cl)nc2[nH]1,.,4,.,.,.,-4
Cc1[nH]c(C)c(S(=O)(=O)N2CCN(c3cccc(Cl)c3)CC2)c1C(=O)N1CCCC1,.,-24,.,.,.,6
CC(=O)Nc1ccc(S(=O)(=O)NCC2CC3CCC2C3)cc1 (stereo unspecified),.,2,.,.,.,-10
CCN(CC)c1ccc(/C=N/n2nnnc2N)c(O)c1,0,3,-13,.,24*,-3
Cc1c(NC(=O)COC(=O)Cc2ccc(F)cc2)c(=O)n(-c2ccccc2)n1C,.,4,.,.,.,6
Cc1cccc(-n2ncc3c(NCc4ccccc4)ncnc32)c1,1,-2,1,-1,6,7
Cc1ccc(Cn2ccc(NC(=O)CCSc3nc(-c4ccco4)cc(C(F)(F)F)n3)n2)cc1,0,-1,-21,1,36*,-5
O=C(NCc1ccccc1)C(c1ccncc1)n1c(=O)c(-c2ccccc2)nc2ccccc21 (stereo unspecified),.,.,.,.,.,-5
COC(=O)c1ccc(CNC(=O)c2ccc(S(=O)(=O)N3CCCC(C)C3)cc2)cc1 (stereo unspecified),.,-8,.,.,.,6
CCN1C/C(=C\c2cccc([N+](=O)[O-])c2)C(=O)/C(=C/c2cccc([N+](=O)[O-])c2)C1,0,-7,-1,0,28*,8
Cc1ccc(C(O)c2ncc(-c3ccccc3F)[nH]2)c(C)c1 (stereo unspecified),.,.,.,.,.,-5
COc1ccc(-n2nnnc2-c2cccc(OC)c2)cc1,0,11,-9,42,18*,9
O=C1c2cccc3c(N4CCCCC4)ccc(c23)C(=O)N1CCO,0,13,7,2,3,21
OC(CNCC(c1ccc(Cl)cc1Cl)c1c[nH]c2ccccc12)c1ccccc1 (stereo unspecified),0,6,-5,-3,11*,4
Cc1cc(Br)ccc1NC(=O)CNC(=O)CSc1ncccn1,.,6,.,.,.,4
O=C(COC(=O)c1cccc(S(=O)(=O)NCc2ccccc2)c1)NC1CC1,.,8,.,.,.,-2
CCOc1ccc(NS(=O)(=O)c2cc(NC(=O)c3ccc(C)cc3)ccc2Cl)cc1,0,-9,13,24,21*,8
O=C(NCc1cccnc1)C(=O)NCC1OCCCN1S(=O)(=O)c1cc(F)ccc1F (stereo unspecified),.,-2,.,.,.,-2
O=C(N/N=C/c1ccsc1)c1cc(-c2cccs2)nc2ccccc12,0,2,-5,1,10*,1

# From PubChem BioAssay
